This note sets out measurements from ChEMBL document CHEMBL1671864, “First assessment in humans of the safety, tolerability, pharmacokinetics, and ex vivo pharmacodynamic antimalarial activity of the new artemisinin derivative artemisone” (Antimicrob Agents Chemother, 2008).

Series [1] is described as follows: Apparent volume of distribution with respect to the bioavailability in healthy human at 40 mg, po administered as single ascending doses as solution during 10 hrs overnight fasting state. It is filed as ADME, organism-based. Particulars: in vivo, read-out: Vc/F. In outline:
(§1)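 Single ascending oral doses in healthy Caucasian men, given fasted (10-h overnight) with 240 ml water: 10, 20, 30 or 40 mg as oral solution, or 80 mg as IR tablets. Parent plasma levels by LC/MS-MS over 0.25–14 h. Noncompartmental analysis: kel by terminal-phase least-squares regression, AUC extrapolated to infinity, CL/F = dose/AUC, V/F = CL/F÷kel.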

Series [2] in a line: Mean residence time in healthy human at 20 mg, po administered as single ascending doses as solution during 10 hrs overnight fasting state. It is filed as ADME, organism-based. Particulars: in vivo. In a few lines:
(§2)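 Healthy Caucasian male volunteers, single oral dose with 240 ml water after a 10-h overnight fast. Heparinised venous blood was drawn predose and at 0.25–14 h. Plasma was stored frozen. Parent drug and metabolites M1–M3 were measured by LC/MS-MS (MRM, deuterated internal standard). Noncompartmental analysis gave Cmax observed, t1/2 = 0.693/kel (terminal regression) and MRT = AUMC/AUC. Values are geometric means.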

The nature of series [3]: Half life in healthy human plasma at 80 mg, po administered as four 20 mg immediate release tablets daily for 3 days during 10 hrs overnight fasting state measured after 1 day. It is filed as ADME, organism-based. In a few lines:
(§3)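 Healthy Caucasian males took tablets once daily for 3 days with 240 ml water after a 10-h fast. Heparinised blood was drawn predose and at 0.25–14 h after the first and last doses. Plasma parent drug and metabolites M1–M3 were measured by LC/MS-MS (MRM, deuterated internal standard). Noncompartmental analysis gave Cmax observed, t1/2 = 0.693/kel and MRT = AUMC/AUC. Values are geometric means.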

Series [4] relates to Homo sapiens. The experiment in a line: Toxicity in healthy human assessed as increase in alanine aminotransferase level at 80 mg, po administered daily for 3 days as four 20-mg immediate-release tablets during 10 hrs overnight fasting state measured after 24 hrs last post treatment. It is filed as organism-based. Particulars: in vivo.
Series [5] can be described thus: Apparent oral clearance in healthy human at 80 mg, po administered as four 20 mg immediate release tablets daily for 3 days during 10 hrs overnight fasting state measured after 3 day. It is filed as ADME, organism-based. Particulars: in vivo. In a few lines: (§4)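 Healthy Caucasian males took 40 mg (2×20-mg IR tablets) or 80 mg (4 tablets) orally daily for 3 days after a 10-h fast. Plasma parent drug was measured by LC/MS-MS from predose to 14 h after the first and third doses. Noncompartmental analysis: AUC by log-linear trapezoid extrapolated via kel, CL/F = dose/AUC, V/F = CL/F÷kel, geometric means.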

Series [6] is described as follows: Half life in healthy human plasma at 20 mg, po administered as single ascending doses as solution during 10 hrs overnight fasting state. It is filed as ADME, organism-based. In outline: as §2
A short description of series [7]: Cmax in healthy human plasma at 80 mg, po administered as four 20 mg immediate release tablets daily for 3 days during 10 hrs overnight fasting state measured after 1 day. On the set-up: dose 80 mg, route oral. The format is ADME, organism-based. In outline:
as §3

Series [8] in a line: AUC in healthy human plasma at 30 mg, po administered as single ascending doses as solution during 10 hrs overnight fasting state. The format is ADME, organism-based. On the set-up: time < 10 hr, dose 30 mg, route oral. In outline: as §1
A short description of series [9]: Mean residence time in healthy human at 80 mg, po administered as single immediate release tablets during 10 hrs overnight fasting state. It is filed as ADME, organism-based. Particulars: in vivo. In a few lines: (§5)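 Healthy Caucasian male volunteers (n=6 active, 2 placebo, randomized), single 80 mg dose as four 20-mg tablets with 240 ml water after 10-h fast. Venous lithium-heparin plasma sampled predose and 0.25–14 h; analysed by LC/MS-MS (MRM, deuterated internal standard). Noncompartmental analysis; Tmax observed directly; MRT = AUMC/AUC with extrapolation to infinity via kel.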

Series [10] can be described thus: AUC in healthy human plasma at 80 mg, po administered as single immediate release tablets during 10 hrs overnight fasting state. It is filed as ADME, organism-based. Details: dose 80 mg, time < 10 hr, route oral. In outline:
as §1

A short description of series [11]: Half life in healthy human plasma at 40 mg, po administered as single ascending doses as solution during 10 hrs overnight fasting state. The format is ADME, organism-based. In outline:
as §2

Series [12] is described as follows: Tmax in healthy human plasma at 40 mg, po administered as two 20 mg immediate release tablets daily for 3 days during 10 hrs overnight fasting state measured after 1 day. The format is ADME, organism-based. In outline:
(§6)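 Healthy Caucasian men (8 active, 4 placebo per dose) dosed with tablets daily for 3 days after 10-h fast. Lithium-heparin plasma sampled predose and 0.25–14 h after day-1 and day-3 doses, stored frozen. Parent and M1–M3 quantified by LC/MS-MS in positive-ion MRM. Tmax taken directly from observed individual data.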

The nature of series [13]: Half life in healthy human plasma at 10 mg, po administered as single ascending doses as solution during 10 hrs overnight fasting state. The format is ADME, organism-based. In outline: as §2
Series [14] in a line: Cmax in healthy human plasma at 40 mg, po administered as two 20 mg immediate release tablets daily for 3 days during 10 hrs overnight fasting state measured after 3 day. On the set-up: dose 40 mg, route oral. The format is ADME, organism-based. In a few lines:
as §3

Series [15] is described as follows: Tmax in healthy human plasma at 40 mg, po administered as two 20 mg immediate release tablets daily for 3 days during 10 hrs overnight fasting state measured after 3 day. It is filed as ADME, organism-based. In a few lines:
as §6

Series [16] can be described thus: Mean residence time in healthy human at 40 mg, po administered as single ascending doses as solution during 10 hrs overnight fasting state. The format is ADME, organism-based. Particulars: in vivo. In a few lines:
as §2

Series [17] has as its system Homo sapiens. The series can be described thus: Toxicity in healthy human assessed as occurrence of changes in electrocardiogram parameters at 40 mg, po administered daily for 3 days as two 20-mg immediate-release tablets during 10 hrs overnight fasting state. The format is organism-based. Particulars: in vivo. In outline:
(§7)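 Healthy Caucasian men received single ascending doses (10–40 mg solution, 80 mg tablets) or 3-day daily tablet courses, all fasting, with randomized placebo controls. Supine blood pressure, heart rate and resting 12-lead ECG were recorded before and after dosing.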

Series [18] is described as follows: Apparent volume of distribution with respect to the bioavailability in healthy human at 10 mg, po administered as single ascending doses as solution during 10 hrs overnight fasting state. The format is ADME, organism-based. Particulars: in vivo, read-out: Vc/F. In a few lines: as §1
The test system of series [19] is Homo sapiens. The experiment in a line: Toxicity in healthy human assessed as occurrence of clinically relevant changes in vital signs at 10 to 80 mg, po administered as single ascending doses during 10 hrs overnight fasting state. It is filed as organism-based. Particulars: in vivo. In a few lines: as §7
Series [20] is described as follows: Tmax in healthy human plasma at 80 mg, po administered as single immediate release tablets during 10 hrs overnight fasting state. The format is ADME, organism-based. In a few lines: as §5
Another series concerns Plasma. The experiment in a line: Ratio of AUC (0 to infinity) in healthy human plasma at 80 mg, po administered as four 20 mg immediate release tablets daily for 3 days during 10 hrs overnight fasting state measured after 1 day to AUC (0 to infinity) in healthy human plasma at 80 mg, po administered as four 20 mg immediate release tablets daily for 3 days during 10 hrs overnight fasting state measured after 3 day. The format is ADME, organism-based. Particulars: in vivo. In a few lines: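 Healthy Caucasian men took tablets daily for 3 days with 240 ml water after 10-h fast. Plasma sampled 0.25–14 h after first and last doses, artemisone measured by LC/MS-MS. Accumulation ratio is Cmax or AUC0-∞ after last dose divided by that after first dose. Noncompartmental analysis, geometric means with 95% CI.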

For series [21], the system named is Homo sapiens. The experiment in a line: Toxicity in healthy human assessed as decrease in glutamate dehydrogenase level at 80 mg, po administered daily for 3 days as four 20-mg immediate-release tablets during 10 hrs overnight fasting state measured after 2 days last post treatment. It is filed as organism-based. Particulars: in vivo, 48 h.
The nature of series [22]: Apparent oral clearance in healthy human at 40 mg, po administered as two 20 mg immediate release tablets daily for 3 days during 10 hrs overnight fasting state measured after 3 day. It is filed as ADME, organism-based. Particulars: in vivo. In a few lines: as §4
Series [23] is described as follows: Mean residence time in healthy human at 80 mg, po administered as four 20 mg immediate release tablets daily for 3 days during 10 hrs overnight fasting state measured after 3 day. The format is ADME, organism-based. Particulars: in vivo. In a few lines: as §3

Take `C[C@H]1[C@H](N2CCS(=O)(=O)CC2)O[C@@H]2O[C@@]3(C)CC[C@H]4[C@H](C)CC[C@@H]1[C@@]24OO3` [ARTEMIFONE]: the results for the Vd/F in [1] and in [18] were 22.2 L/kg and 8.93 L/kg, respectively. In addition, the MRT in series [2] came to 1.79 h; in series [9] it was 2.64 h; in series [16], 2.39 h; in series [23], 3.53 h. In addition, the half-life in series [3] is 2.97 h; in [6], 3.48 h; in series [11] it was 3.54 h; in series [13], 1.51 h. The Activity entry with Homo sapiens [4], with Homo sapiens [17], with Homo sapiens [19] and with Homo sapiens [21] was “Non-toxic” throughout. Further, the results for the CL/F in series [5] and in series [22] were 3950 mL/min and 3500 mL/min, respectively. For the same compound, the Cmax in series [7] worked out at 155 ng/mL; in series [14], 95 ng/mL. Also, the AUC at 10 h in series [8] worked out at 71.8 ng·h/mL; in series [10], 282 ng·h/mL. Moreover, the Tmax in series [12] came to 1.5 h; in series [15], 1.13 h; in series [20], 0.875 h. Further, the Ratio with Plasma is 98.3%.

One may read the MRT as a mean duration of stay, worked out from the concentration-time curve. Broadly, the half-life is the time in which the quantity being followed falls by half. A high value points to slow decline. As usually defined, the CL/F is clearance divided by bioavailability, as obtained after extravascular dosing. As usually defined, the Cmax is the peak of the concentration-time curve. A word on the AUC: it is the area under the concentration-time curve, a measure of exposure. Read a high AUC as high exposure. In general, Tmax refers to the time at which the peak concentration occurs.
